Hits are enriched below; roughly 4.1% of the tested compounds scored in any of these assays.
SMARCA2 activ: SMARCA2 function activation, primary screen. MG213 cells, MMTV-luciferase reporter, dexamethasone, overnight. activation, % at 9.1 µM. 370,000 tested, 1% active; in the data active = activation above about 7.8%;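 also: 0% = vehicle wells and 100% = reference activator wells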
Tb MetRS inh: Trypanosoma brucei MetRS inhibition; purified T. brucei MetRS, ATP depletion, Kinase-Glo luminescence; inhibition, % at 11.9 µM; 360,000 tested, 0.4% active;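 active = inhibition above a per-plate cutoff of the control wells' mean inhibition plus 3 SD, cut at about 5.5% in these data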;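 also: 0% = DMSO wells median and 100% = median of wells with control inhibitor compound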
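Material: T. brucei methionyl-tRNA synthetase, purified; reagent: substrates ATP, L-methionine and bulk Escherichia coli tRNA; dosing: 11.9 µM single point; timing: 15 min plus 2 h at 25 °C; detection: luminescence of leftover ATP; evaluation: % inhibition; control set: DMSO-only wells as low control; replicates: singlicate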
H9c2 TAG inh: triacylglycerol accumulation inhibition. inhibition, % at 12.5 µM. 230,000 tested, 0.66% active. AID 651582. H9c2 cells, Nile Red lipid (TAG) fluorescence; cells loaded with 200 µM oleic acid;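 active = pattern-corrected inhibition of lipid staining of at least 50% with the nuclear-stain viability signal not falling by more than 50%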;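 also: 0% = DMSO wells and 100% = triacsin C control wells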
Efflux pump inh: antifungal efflux pump inhibition, Nile Red retention; inhibition, % at 10 µM; S. cerevisiae Candida pump triplex; 330,000 tested, 0.44% active;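 active = plate passing quality check with inhibition over a set limit, or well fluorescence over plate mean plus 4 SD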;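 also: Nile Red retained in pooled yeast measured as flow cytometry median fluorescence; 0% = buffer negative control and 100% = Enniatin B positive control; higher means more Nile Red kept so more efflux inhibition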
AHR activator: human AHR activation. P35869. AHR-responsive luciferase reporter cells, luminescence. activation, % at 5 µM. 320,000 tested, 2.5% active; in the data active = activation above about 47%;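 also: 0% = vehicle wells and 100% = reference agonist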
AHR act confirm: confirmation of human aryl hydrocarbon receptor activators; shares compounds with AHR activator; human cells, AHR-responsive luciferase reporter, luminescence; activation, % at 9 µM; 2,300 tested, 87% active; in the data active = activation above about 49%;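 also: HepG2 hepatoma cells carrying a DRE-driven firefly luciferase reporter; 0% = vehicle wells and 100% = reference agonist wells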
PXR counter: counter-screen for AHR activators: human PXR activators; shares compounds with AHR activator; cell-based PXR reporter, luciferase luminescence; activation, % at 11.6 µM; 2,300 tested, 88% active; AID 434939; in the data active = activation above about 11%;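 also: human hepatoma DPX-2 cells expressing full-length human PXR; 0% = DMSO and 100% = reference agonist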
Target sequence (O75469 whole entry, looked up): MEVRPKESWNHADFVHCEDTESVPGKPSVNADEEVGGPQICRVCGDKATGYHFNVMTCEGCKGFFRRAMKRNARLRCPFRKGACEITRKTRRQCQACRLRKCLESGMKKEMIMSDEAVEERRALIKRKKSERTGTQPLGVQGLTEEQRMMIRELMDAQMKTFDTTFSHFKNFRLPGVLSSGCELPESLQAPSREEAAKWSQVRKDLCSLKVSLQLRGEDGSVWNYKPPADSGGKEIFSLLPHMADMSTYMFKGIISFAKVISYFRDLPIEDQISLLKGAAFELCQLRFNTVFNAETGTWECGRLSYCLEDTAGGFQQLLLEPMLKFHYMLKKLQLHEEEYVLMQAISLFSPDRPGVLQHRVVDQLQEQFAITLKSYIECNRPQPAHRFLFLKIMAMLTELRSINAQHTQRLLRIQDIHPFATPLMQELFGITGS
* marks the source's active call; other numbers are inactive results.

Results for Cc1cnc(NC(=O)c2ccc(-c3nc4ccccc4s3)o2)s1 ?
SMARCA2 activ: 3; Tb MetRS inh: 0; H9c2 TAG inh: -22; Efflux pump inh: 0; AHR activator: 89*; AHR act confirm: 114*; PXR counter: 14*

What do the screens show for `COCC(=O)N/N=C/c1ccc(Sc2nc3ccccc3s2)o1`?
SMARCA2 activ: 2; Tb MetRS inh: 0; H9c2 TAG inh: -24; Efflux pump inh: 0; AHR activator: 86*; AHR act confirm: 81*; PXR counter: 22*

How did CCOc1ccc2c(c1)sc(=NC(=O)C1CC1)n2C do in these assays?
SMARCA2 activ: 6; Tb MetRS inh: -1; Efflux pump inh: 0; AHR activator: 92*; AHR act confirm: 71*; PXR counter: 37*

What do the screens show for `S=C(Nc1cccc(Br)c1)OC1CCC12CCC(c1ccccc1)CC2` (stereo unspecified)?
SMARCA2 activ: 0

What do the screens show for `COc1ccccc1Cc1c(C2CCCCC2)nc2c(C)cc(Br)cn12`?
SMARCA2 activ: -5

How did COc1ccc(Cn2ccc3ccc(-c4ccc5ccn(C(=O)C6CC6)c5c4)cc32)cc1 do in these assays?
SMARCA2 activ: -1

Results for COc1ccc(OC)c2nc(-c3cccnc3)ccc12 ?
SMARCA2 activ: -1; Tb MetRS inh: -1; Efflux pump inh: 0; AHR activator: 93*; AHR act confirm: 143*; PXR counter: 22*

Results for Oc1ccc(C=NNc2nc3ccccc3s2)c(O)c1 ?
SMARCA2 activ: 0; Tb MetRS inh: 0; H9c2 TAG inh: 11

How did Cc1occc1C(=O)N/N=C/c1c[nH]c2ccccc12 do in these assays?
Tb MetRS inh: 0; Efflux pump inh: 0; AHR activator: 123*; AHR act confirm: 112*; PXR counter: 23*

How did CC(C)(C)c1ccc(S(=O)(=O)N2CCN(C(=O)C(=O)c3cccc(C(F)(F)F)c3)CC2)cc1 do in these assays?
SMARCA2 activ: -2

What do the screens show for `O=[N+]([O-])c1cccc(C(=Nc2ccccc2)NO)c1`?
SMARCA2 activ: -4; Tb MetRS inh: 1; Efflux pump inh: 0; AHR activator: 19

Results for Cc1ccc(C(=O)c2sc3c(c2N)c(=O)[nH]c(=O)n3CCc2ccccc2)cc1 ?
SMARCA2 activ: 2; Tb MetRS inh: 0; Efflux pump inh: 0; AHR activator: 86*; AHR act confirm: 93*; PXR counter: 42*

How did COc1cc(CNCCN2CCOCC2)ccc1OCc1cccc(Cl)c1 do in these assays?
SMARCA2 activ: 0; Tb MetRS inh: 0; Efflux pump inh: 0; AHR activator: 0

Results for C=CCN1C(C(=O)OCC)CSCCS1(=O)=O (stereo unspecified) ?
SMARCA2 activ: -3

Results for CC(=O)NCc1ccc(-c2nc3ccccc3s2)cc1 ?
SMARCA2 activ: 3; Tb MetRS inh: 0; H9c2 TAG inh: 1; Efflux pump inh: 0; AHR activator: 0

How did CCN(CC)CCn1c2ccccc2c2n[nH]c(=S)nc21 do in these assays?
SMARCA2 activ: -2; Tb MetRS inh: 0; Efflux pump inh: 0; AHR activator: 9

How did COc1cc(NC(=O)C/C(C)=N/NC(=O)C(=O)NCCO)c(OC)cc1Cl do in these assays?
SMARCA2 activ: 2; Tb MetRS inh: 0; H9c2 TAG inh: 0; Efflux pump inh: 0; AHR activator: 81*; AHR act confirm: 14; PXR counter: 11*

How did COC(=O)c1cc(C)nc2c1C(=O)C(=O)C=C2N1CCOCC1 do in these assays?
SMARCA2 activ: -8; Tb MetRS inh: 1; Efflux pump inh: 0; AHR activator: -1

How did COP(=O)(CC(=O)C(Cc1ccccc1)NC(=O)OC(C)(C)C)OC (stereo unspecified) do in these assays?
SMARCA2 activ: -3

What do the screens show for `N#CCC1c2ccccc2CCN1C(=O)Nc1ccc(C(F)(F)F)cc1` (stereo unspecified)?
SMARCA2 activ: -2; Tb MetRS inh: -1; Efflux pump inh: 0; AHR activator: 103*; AHR act confirm: 100*; PXR counter: 181*

Results for Clc1ccc2[nH]c(-c3ccccc3)cc2c1 ?
SMARCA2 activ: 3; Tb MetRS inh: -1; H9c2 TAG inh: -67; Efflux pump inh: 0; AHR activator: 115*; AHR act confirm: 138*; PXR counter: 17*

How did O=[N+]([O-])c1cc(/C=N\Nc2nc(-c3ccccc3)cs2)ccc1O do in these assays?
SMARCA2 activ: 0; Tb MetRS inh: 0; H9c2 TAG inh: 23; Efflux pump inh: 0; AHR activator: 119*; AHR act confirm: 39; PXR counter: 4

Results for Cc1cc(C)n2ncc(-c3cccc(Br)c3)c2n1 ?
SMARCA2 activ: 0; Tb MetRS inh: -1; Efflux pump inh: 0; AHR activator: 88*; AHR act confirm: 120*; PXR counter: 24*

How did CCCCCCCCN1CCS(=O)(=O)N(Cc2ccc(C(F)(F)F)cc2)C(C(=O)OC)C1 (stereo unspecified) do in these assays?
SMARCA2 activ: 2

Results for COc1cccc(NC(=O)/C=C/c2ccc([N+](=O)[O-])cc2)c1 ?
SMARCA2 activ: 4; Tb MetRS inh: 1; H9c2 TAG inh: -5; Efflux pump inh: 0; AHR activator: 88*; AHR act confirm: 91*; PXR counter: 25*

What do the screens show for `CCn1cc(Br)c(C(=O)Nc2cccc(Cl)c2)n1`?
SMARCA2 activ: 2; Tb MetRS inh: 0; Efflux pump inh: 0; AHR activator: 33

How did Cc1cc(NCCOCCO)n2ncc(-c3ccc(Cl)cc3)c2n1 do in these assays?
SMARCA2 activ: -2; Tb MetRS inh: 0; H9c2 TAG inh: 11; Efflux pump inh: 0; AHR activator: 126*; AHR act confirm: 142*; PXR counter: 28*

How did CCOc1ccccc1C(=O)Nc1nnc(CC)s1 do in these assays?
SMARCA2 activ: -3; Tb MetRS inh: 0; H9c2 TAG inh: 6; Efflux pump inh: 0; AHR activator: 96*; AHR act confirm: 70*; PXR counter: 22*

How did CC(=O)c1cc(-c2cccc(C(C)C)c2)c(=O)n2c1CCC2 do in these assays?
SMARCA2 activ: -1

What do the screens show for `CC1=C(C(=O)Nc2ccc(Br)cc2)C(c2ccco2)NC(=O)N1` (stereo unspecified)?
SMARCA2 activ: -5; Tb MetRS inh: 1; Efflux pump inh: 0; AHR activator: 107*; AHR act confirm: 35; PXR counter: 7

Screens deposited in PubChem BioAssay by several laboratories.
